Experimental data taken from ChEMBL document CHEMBL3120086, “Bioactive compounds from Vitex leptobotrys” (J Nat Prod, 2014).

How the values were obtained:
[1] = Selectivity index, ratio of cytotoxicity towards human Akata cells to EC50 for EBV infected in human Akata cells; type: toxicity, cell-based; conditions: read-out: Selectivity Index
Human gammaherpesvirus 4 = assay: Antiviral activity against EBV infected in human Akata cells by DNA hybridization assay; type: functional, organism-based; conditions: human gammaherpesvirus 4, Akata
Procedure, shortened: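 Under an NIAID agreement, testing was done at Southern Research Institute as part of a 21-virus panel. EBV activity was assessed in Akata cells by DNA hybridization, and EC50 values were derived.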

[2] = Cytotoxicity against human HOG.R5 cells infected with HIV-1 3B; type: cell-based
Procedure, shortened: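 Cytotoxicity was run in parallel with the anti-HIV assay, in the same GFP-reporter HOG·R5 line (HOS cells expressing CD4/CCR5). Cell-growth inhibition of the host cells was measured.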

[3] = test system: Human immunodeficiency virus 1; assay: Antiviral activity against HIV-1 3B/H9 infected in human HOG.R5 cells transfected with HIV1 LTR-GFP assessed as inhibition of viral replication at 15.9 uM by fluorescence analysis; type: functional; conditions: Human immunodeficiency virus 1, 3B
[4] = test system: Human immunodeficiency virus 1; assay: Antiviral activity against HIV-1 3B/H9 infected in human HOG.R5 cells transfected with HIV1 LTR-GFP assessed as inhibition of viral replication by fluorescence analysis; type: functional, organism-based; conditions: Human immunodeficiency virus 1, 3B
[5] = test system: Human immunodeficiency virus 1; assay: Antiviral activity against HIV-1 3B/H9 infected in human HOG.R5 cells transfected with HIV1 LTR-GFP assessed as inhibition of viral replication at 10 ug/ml by fluorescence analysis; type: functional; conditions: Human immunodeficiency virus 1, 3B

SMILES	selectivity ratio [1]	EC50 (Human gammaherpesvirus 4) [µM]	CC50 [2] [µM]	inhibition at 15.9 µM [3] [%]	IC50 [4] [µM]	inhibition at 10 µg/mL [5] [%]
O[C@]12CO[C@@H](c3ccc4c(c3)OCO4)[C@@]1(O)CO[C@@H]2c1ccc2c(c1)OCO2	1.2	67				
COc1cc(OC)c(C(=O)/C=C/c2ccc(O)cc2)c(OC)c1	3.5	15	24.4	77	< 15.2	
C=Cc1c(C)c2cc3nc(c4c5[nH]c(cc6nc(cc1[nH]2)C(C)=C6CC)c(C)c5C(=O)[C@@H]4C(=O)OC)[C@@H](CCC(=O)O)[C@@H]3C [PHEOPHORBIDE A]						80
